Experimental data reported in the M2OR odorant receptor database.
Residue numbers refer to the chain shown, from its start.

Molecular target: T1, OR6K3 (Homo sapiens) (UniProt Q8NGY3)
T1 sequence (whole entry): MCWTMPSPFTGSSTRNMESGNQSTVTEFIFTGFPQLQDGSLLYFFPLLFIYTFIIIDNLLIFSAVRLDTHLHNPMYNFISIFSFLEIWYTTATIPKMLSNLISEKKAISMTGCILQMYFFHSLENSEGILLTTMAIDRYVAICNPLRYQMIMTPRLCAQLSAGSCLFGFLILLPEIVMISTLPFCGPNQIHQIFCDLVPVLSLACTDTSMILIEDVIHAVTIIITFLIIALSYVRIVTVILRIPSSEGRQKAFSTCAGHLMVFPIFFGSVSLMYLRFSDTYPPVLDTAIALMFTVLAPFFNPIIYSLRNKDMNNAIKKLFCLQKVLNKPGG
Conditions: stereoisomer not certain
Summary of the method: (§1)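 Each entry records the cell line, G-protein, co-transfected protein and tags used. Methods varied with the source, often transient luciferase assays in mammalian cell lines. A receptor–molecule pair is called responsive (active) if the original authors judged its signal statistically different from baseline and non-responsive (inactive) otherwise.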

Odorant receptor agonist call, inactive:
CCCCCC(=O)C(C)C(C)=O (configuration not stated)
CCCCC(S)C(C)CO (configuration not stated)
CCCCCCC=CCCC=O
CC(=O)c1c(C)c([N+](=O)[O-])c(C(C)(C)C)c([N+](=O)[O-])c1C
CCCCCC(S)C(C)CO (configuration not stated)
CC(CO)CS (configuration not stated)
CCC(S)C(C)CO (configuration not stated)
CC1CCCCCCCCCCCCC(=O)C1 (configuration not stated)

System: T2, OR6K3
T2 sequence (whole entry): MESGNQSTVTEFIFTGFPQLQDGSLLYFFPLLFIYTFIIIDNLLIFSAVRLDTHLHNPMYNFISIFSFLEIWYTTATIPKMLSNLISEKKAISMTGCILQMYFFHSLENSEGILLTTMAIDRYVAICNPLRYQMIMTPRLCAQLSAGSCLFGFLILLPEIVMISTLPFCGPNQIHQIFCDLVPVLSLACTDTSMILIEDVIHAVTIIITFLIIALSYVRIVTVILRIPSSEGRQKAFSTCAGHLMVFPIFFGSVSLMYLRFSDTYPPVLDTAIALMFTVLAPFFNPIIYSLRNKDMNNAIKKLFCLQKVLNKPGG
Conditions: stereoisomer not certain
Summary of the method: as §1

Odorant receptor agonist call, inactive:
CC1=NC(C)C(C)S1 (configuration not stated)
CCC1OC(C)=C(O)C1=O (configuration not stated)
CC1=C(O)C(=O)C(C)O1 (configuration not stated)
CCCC(S)CCOC(C)=O (configuration not stated)
CC1=C(O)C(=O)OC1C (configuration not stated)
Cc1cnc(C)c(C)n1
CCC1OC(=O)C(O)=C1C (configuration not stated)

Molecular target: T3, OR6K6 (Homo sapiens) (UniProt Q8NGW6)
T3 sequence (whole entry): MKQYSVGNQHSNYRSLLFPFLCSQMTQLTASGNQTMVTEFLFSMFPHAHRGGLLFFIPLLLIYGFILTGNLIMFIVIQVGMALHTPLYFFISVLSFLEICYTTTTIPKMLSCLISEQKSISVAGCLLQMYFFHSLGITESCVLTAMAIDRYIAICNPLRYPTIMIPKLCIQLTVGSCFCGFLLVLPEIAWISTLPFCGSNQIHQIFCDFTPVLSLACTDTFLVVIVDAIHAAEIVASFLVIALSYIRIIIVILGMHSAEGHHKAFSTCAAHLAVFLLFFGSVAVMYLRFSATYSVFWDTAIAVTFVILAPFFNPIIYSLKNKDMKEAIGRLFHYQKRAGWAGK
Conditions: stereoisomer not certain
Summary of the method: as §1

Odorant receptor agonist call, inactive:
CCCCCC(=O)C(C)C(C)=O (configuration not stated)
CC1=NC(C)C(C)S1 (configuration not stated)
CCCCC(S)C(C)CO (configuration not stated)
CCC1OC(C)=C(O)C1=O (configuration not stated)
CCCCCCC=CCCC=O
CC1=C(O)C(=O)C(C)O1 (configuration not stated)
CC(=O)c1c(C)c([N+](=O)[O-])c(C(C)(C)C)c([N+](=O)[O-])c1C
CCCC(S)CCOC(C)=O (configuration not stated)
CC1=C(O)C(=O)OC1C (configuration not stated)
Cc1cnc(C)c(C)n1
CCCCCC(S)C(C)CO (configuration not stated)
CC(CO)CS (configuration not stated)
CCC(S)C(C)CO (configuration not stated)
CCC1OC(=O)C(O)=C1C (configuration not stated)
CC1CCCCCCCCCCCCC(=O)C1 (configuration not stated)

Molecular target: T4, OR6M1 (Homo sapiens) (UniProt Q8NGM8)
T4 sequence (whole entry): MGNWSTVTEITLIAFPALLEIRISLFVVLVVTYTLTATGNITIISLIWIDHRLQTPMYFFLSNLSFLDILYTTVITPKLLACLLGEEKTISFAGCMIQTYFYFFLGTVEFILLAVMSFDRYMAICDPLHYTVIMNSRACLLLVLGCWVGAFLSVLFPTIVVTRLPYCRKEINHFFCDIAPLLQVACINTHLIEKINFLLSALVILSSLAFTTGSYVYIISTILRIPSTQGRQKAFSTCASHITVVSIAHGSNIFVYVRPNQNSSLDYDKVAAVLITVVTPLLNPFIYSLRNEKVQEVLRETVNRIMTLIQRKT
Conditions: stereoisomer not certain
Summary of the method: as §1

Odorant receptor agonist call, inactive:
CCCCCC(=O)C(C)C(C)=O (configuration not stated)
CC1=NC(C)C(C)S1 (configuration not stated)
CCCCC(S)C(C)CO (configuration not stated)
CCC1OC(C)=C(O)C1=O (configuration not stated)
CCCCCCC=CCCC=O
CC1=C(O)C(=O)C(C)O1 (configuration not stated)
CC(=O)c1c(C)c([N+](=O)[O-])c(C(C)(C)C)c([N+](=O)[O-])c1C
CCCC(S)CCOC(C)=O (configuration not stated)
CC1=C(O)C(=O)OC1C (configuration not stated)
Cc1cnc(C)c(C)n1
CCCCCC(S)C(C)CO (configuration not stated)
CC(CO)CS (configuration not stated)
CCC(S)C(C)CO (configuration not stated)
CCC1OC(=O)C(O)=C1C (configuration not stated)
CC1CCCCCCCCCCCCC(=O)C1 (configuration not stated)

System: T5, OR6M1 R224C
T5 sequence (whole entry): T4 sequence (whole entry) with R224C
Conditions: stereoisomer not certain
Summary of the method: as §1

Odorant receptor agonist call, inactive:
CC1=NC(C)C(C)S1 (configuration not stated)
CCC1OC(C)=C(O)C1=O (configuration not stated)
CC1=C(O)C(=O)C(C)O1 (configuration not stated)
CCCC(S)CCOC(C)=O (configuration not stated)
CC1=C(O)C(=O)OC1C (configuration not stated)
Cc1cnc(C)c(C)n1
CCC1OC(=O)C(O)=C1C (configuration not stated)
